ABCB1 inh: ABCB1 efflux pump inhibitors, primary screen, cell-based, multiplex, flow cytometry, ABCG2 counter-screen; 0.067% of 190,000 active; inhibition, % at 6.6 µM; ATP-dependent translocase ABCB1 (Homo sapiens), P08183; CCRF-Adr cells, JC-1 efflux; in the data active = inhibition above about 40%;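 note: 0% = vehicle and 100% = reference inhibitor; higher value means more JC-1 retained so stronger ABCB1 efflux block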
MEKK2wt PB1 HTS: modulators of MEK5 binding to wildtype MEKK2, primary screen, biochemical, multiplex bead flow cytometry, Alexa488-MEK5. Alexa488-MEK5 binding to MEKK2 WT; actives lie on both sides. Mitogen-activated protein kinase kinase kinase 2 (Homo sapiens), Q9Y2U5. 1.1% of 290,000 active. AID 1531, 2009. binding response (% of control), % at 10 µM; in the data active = binding response below about 67% or above about 130%
MEKK3 PB1 HTS: modulators of MEKK3-MEK5 PB1 binding, primary screen, biochemical, wildtype MEKK3, multiplex bead flow cytometry, Alexa488-MEK5; Mitogen-activated protein kinase kinase kinase 3 (Homo sapiens), Q99759; bead-based flow cytometry, Alexa488-MEK5 binding to MEKK3; actives lie on both sides; 0 = blocked by unlabeled MEK5, 100 = vehicle; binding response (% of control), % at 10 µM; 1.4% of 290,000 active; AID 1529, 2009;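 active = binding response more than 3 SD above or below the average of its plate-row segment, actives on both sides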;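 note: Alexa488 bead fluorescence after subtracting the streptavidin-only scavenger bead signal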
MEKK2mut PB1 HTS: MEK5 binding signal on mutant MEKK2 PB1, primary screen, biochemical, multiplex bead flow cytometry, Alexa488-MEK5. percent response, % at 10 µM. 0.35% of 290,000 active. Alexa488-MEK5 binding to MEKK2 mutant; in the data active = percent response above about 24%, passing the limit was not always enough
WT yeast gro inh: growth inhibition of WT strain, primary screen, mitochondrial fusion inhibitor project, WT and mutant strains, chemical genetic | mitochondrial fusion phenotypic screen | inhibition, % at 10 µM | 2.1% of 190,000 active; in the data active = inhibition above about 58%; tested in S. cerevisiae
ABCG2 inh: ABCG2 efflux pump inhibitors, primary screen, multiplex with ABCB1, IgMXP3 cells, flow cytometry; Broad substrate specificity ATP-binding cassette transporter ABCG2 (Homo sapiens), Q9UNQ0; JC-1 efflux; inhibition, % at 6.6 µM; 0.1% of 190,000 active; AID 1325, 2008;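 active = inhibition above 80%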;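 note: 0% = DMSO and 100% = nicardipine control wells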
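System: two drug-resistant human cell lines, ABCG2 and ABCB1; controls: nicardipine high and DMSO low controls; times: 10 min exposure at 25 °C with rotation, no wash; detection: flow cytometry of retained JC-1 fluorescence; read-out basis: percent efflux inhibition, scaled nicardipine 100% to DMSO 0%; doses: one concentration, 6.6 µM final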
Active calls of the source: *; . = not tested or not shown; [ ] = another dose, or the depositor's remark. This is a sample that favours compounds with a hit; in the whole collection about 3.5% have one here.

SMILES	ABCB1 inh	MEKK2wt PB1 HTS	MEKK3 PB1 HTS	MEKK2mut PB1 HTS	WT yeast gro inh	ABCG2 inh
O=[N+]([O-])c1cc(C=Nc2cccc3c(O)cccc23)ccc1Cl	.	90	102	-6	.	.
COc1cc(SSc2cc(OC)cc([N+](=O)[O-])c2N)c(N)c([N+](=O)[O-])c1	.	99	93	-1	.	.
CCOC(=O)C1=C(C)N=C2SC(C(=O)OC)=CC(=O)N2C1c1ccc(OC)cc1 (configuration not stated)	-1	96	97	1	84*	-6
COC(=O)c1cc(NC(=O)c2cccc(C(F)(F)F)c2)c(=O)oc1C	1	103	110	1	13	12
COc1ccc(OCC(O)CNC(=O)c2ccccc2)cc1 (configuration not stated)	.	103	96	3	.	.
Cc1cccc(N2CCN(C(=O)c3cc4c(C)nc5ccccc5c4o3)CC2)c1C	.	.	.	.	67*	.
COc1cc(-c2nc3ccc4ccccc4c3c3c2CCC3)ccc1O	0	107	102	0	79*	1
Cc1cccc(COCC(CC(C)C)N2CCN(C(=O)c3ccc(C(C)(C)C)cc3)CCC2=O)c1 (configuration not stated)	2	89	94	-6	84*	2
COc1ccc(CN2CCOCCOCCOCCOCCOCC2)cc1	.	104	104	5	.	.
COC(=O)CCC(=O)Nc1sc(Cc2ccccc2)c(C)c1C(N)=O	0	94	102	-1	64*	1
COc1ccc(N2CCN(C(=S)NC(=O)c3cccs3)CC2)c([N+](=O)[O-])c1	0	101	102	1	61*	2
O=C1/C(=C/c2ccc([N+](=O)[O-])cc2)C=C(c2ccccc2)N1c1ccccc1	1	83	90	-4	-10	2
CCOC(=O)c1c(C)oc2c1c(CN1CCN(CCO)CC1)c(O)c1ccccc12	0	81	71	-24	59*	2
C#CC[N+]1(CC#Cc2ccccc2)CCOCC1	0	103	102	3	10	3
OC(CC1CC12c1ccccc1-c1ncccc12)(c1ccccc1)c1ccccc1 (configuration not stated)	3	94	102	-4	74*	8
Cc1ccc(NCC(=O)N/N=C/c2cc3ccccc3nc2Cl)cc1	0	.	.	.	68*	0
Cc1nc(C(=O)Nc2cccc(Cl)c2)nn1-c1cc(OC(C)C)c(Cl)cc1Cl	0	98	101	-1	67*	1
CC(C)[C@@H]1CC[C@@H](C)c2c(-c3ccccc3)n[nH]c21	1	105	106	7	62*	6
Cc1ccc(NC(=S)NCCCN2CCOCC2)cc1C	.	108	103	1	.	.
CCOC(=O)c1oc2cc(O)c(CC)cc2c(=O)c1-c1cscn1	6	98	97	-4	-10	6
CC1(C)Cc2c(sc(NC(=O)c3ccc(C(=O)c4ccccc4)cc3)c2C(N)=O)C(C)(C)N1	.	150*	106	22	.	.
CC(C)(C)c1ccc(Cn2c(=N)n(CC(O)c3ccco3)c3ccccc32)cc1 (configuration not stated)	0	113	100	0	59*	1
COC(=O)C(NC(=O)CCC(=O)N[C@@H](C(=O)OC)c1ccccc1)c1ccccc1 (some centres not stated)	.	97	103	3	.	.
O=C(Cn1cnc2ccccc21)OCC(=O)N1CCc2ccccc2C1	1	103	99	1	-38	2
CSCCNC(=O)c1ccc2nc(C3CCCCC3)oc2c1	.	106	107	4	.	.
SMILES	ABCB1 inh	MEKK2wt PB1 HTS	MEKK3 PB1 HTS	MEKK2mut PB1 HTS	WT yeast gro inh	ABCG2 inh
O=c1[nH]cnc(O)c1C(c1ccc2c(c1)OCO2)c1c(O)nc[nH]c1=O	0	94	97	-12	-7	7
Cc1nc2ccccc2c(=O)n1NC(=O)c1ccccc1Cl	1	107	105	5	74*	6
Cc1[nH]n(C(C)(C)C)c(=O)c1Sc1ccc(Cl)cc1	0	95	95	-3	61*	1
CCOC(=O)CC(=O)NC1(Cc2ccc(O)cc2)CCCCC1	0	68	72	-14	-9	0
CCn1c(-c2ccccc2)ccc(C#N)c1=O	1	96	100	-4	-8	10
Cc1cc(C)nc(SCCn2c(N3CCOCC3)nc3c2c(=O)[nH]c(=O)n3C)n1	0	101	99	-2	20	2
COc1ccc(NC(=S)NN2C(C)CCCC2C)cc1 (configuration not stated)	0	114	111	3	-1	2
N=c1c2c(n(Cc3ccccc3)c3c1CCC3)CCC2	0	106	99	1	71*	0
CCCCNC(=S)N/N=C/c1cc(C)ccc1C	0	97	88	-1	66*	5
O=c1cc(N2CCCCC2)c(-c2ccccc2)nn1Cc1ccccc1	-1	96	103	-5	76*	-3
O=c1cc2c(nn1Cc1ccccc1Cl)-c1ccccc1CC2	0	106	108	3	69*	6
CCCNC(=S)N1CCN(C(c2ccccc2)c2ccccc2)CC1	-1	96	86	-2	69*	-3
CCOc1ccccc1NC(=S)NCCc1ccc(F)cc1	0	95	91	-5	62*	4
Cc1cccc(C(=O)O/N=C/c2ccc(Br)cc2)c1	-1	96	102	-10	60*	-1
CCCOc1ccc(Cc2c(Cl)nc(SC)nc2OC)cc1	1	95	93	-2	38	2
CCN(CC(O)Cn1c2ccccc2c2ccccc21)S(=O)(=O)c1ccc(F)cc1 (configuration not stated)	0	107	99	8	65*	1
N/C(=N\OC(=O)Cc1ccc(-c2ccccc2)cc1)c1ccccn1	0	102	94	4	62*	0
CC(C)c1cccc(C(C)C)c1NC(=O)c1ccccc1	0	94	98	-3	0	6
Cc1nn(C)c(C)c1/C=N/N=C1\CCC2C3CCc4cc(O)ccc4C3CCC12C (configuration not stated)	0	.	.	.	5	2
